A selection: hits, their analogues and other compounds. The true share with any hit is near 5.8%.
GASC1 inh: KDM4C (human) demethylase inhibition; Q9H3R0; GST-KDM4C 2-372, H3K9me3 peptide, LANCE TR-FRET; inhibition, % at 12.5 µM; actives 0.15% (n = 96,000); AID 720574;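 active means mean replicate inhibition above about 25%, with at least 55% of replicates also reaching it, limit read from the data, passing the limit was not always enough; inconclusive means only one of those two conditions met; inactive means neither condition met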
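System: N-terminal GST-fused human GASC-1 (KDM4C) fragment, residues 2-372; amount: enzyme final amount 10 nM; incubation: reaction 30 min RT, detection step 1 h RT; medium: HEPES buffer, pH 7.5, plus ascorbate; technique: LANCE TR-FRET, Eu antibody, ULight-streptavidin, EDTA, ex 340 nm, em 618/671 nm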
IDH1 R132H inh: inhibitors of human IDH1 R132H. actives 0.18% (n = 70,000). O75874. AID 624101. inhibition, % at 10 µM. IDH1 R132H reductase, diaphorase/resazurin fluorescence, 60 min; in the data active means inhibition above about 34%; inconclusive means no clear call, values can overlap the other calls; inactive means below about 11%;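 further: 0% = DMSO and 100% = no enzyme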
Target sequence (O75874 whole entry R132H): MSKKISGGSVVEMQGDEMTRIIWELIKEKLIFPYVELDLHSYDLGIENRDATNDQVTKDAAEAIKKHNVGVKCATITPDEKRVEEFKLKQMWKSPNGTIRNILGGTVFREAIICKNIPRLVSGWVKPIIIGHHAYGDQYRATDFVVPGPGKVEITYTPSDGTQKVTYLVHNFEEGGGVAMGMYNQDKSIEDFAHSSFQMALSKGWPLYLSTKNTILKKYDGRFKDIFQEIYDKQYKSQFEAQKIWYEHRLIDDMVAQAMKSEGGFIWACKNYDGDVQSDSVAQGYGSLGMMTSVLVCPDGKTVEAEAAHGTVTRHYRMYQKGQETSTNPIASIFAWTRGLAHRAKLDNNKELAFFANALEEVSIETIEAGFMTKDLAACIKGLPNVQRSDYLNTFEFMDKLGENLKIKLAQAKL
T cruzi growth-1: blocks T. cruzi growth in NIH3T3 culture. inhibition, % at 8.34 µM. actives 5.9% (n = 77,000). T. cruzi beta-gal in NIH3T3, GalScreen luminescence, 90 h;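 active means mean inhibition above about 93%, with at least 55% of replicates each passing it, limit read from the data, passing the limit was not always enough; inconclusive means only one of those two conditions holds; inactive means neither condition holds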
Pf Dd2 growth: inhibitors of Plasmodium falciparum Dd2 growth. P. falciparum Dd2 growth, SYBR Green, 72 h; active compounds read low. activity change, % at 10 µM. actives 2.3% (n = 94,000). AID 1159554; in the data active means activity change below about -80%; inconclusive means no clear call, values can overlap the other calls
T cruzi growth-2: Trypanosoma cruzi proliferation inhibition. inhibition, % at 8.35 µM. T. cruzi beta-gal in NIH3T3, GalScreen luminescence, 90 h. actives 72% (n = 5,600). shares compounds with T cruzi growth-1. AID 651739;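 active means mean replicate inhibition above about 95% and at least 55% of replicates individually reaching it, limit read from the data; inconclusive means only one of the two criteria is met; inactive means neither criterion is met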
T cruzi growth-3: Trypanosoma cruzi proliferation inhibition; shares compounds with T cruzi growth-1; T. cruzi beta-gal in NIH3T3, GalScreen luminescence, 90 h; inhibition, % at 2.09 µM; actives 21% (n = 5,600);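 active means mean inhibition above about 95%, with at least 55% of replicates also reaching it, limit read from the data; inconclusive means meets just one of the two conditions; inactive means meets neither condition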;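 further: plate controls were neutral control median for no effect and positive control median for full effect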
3T3 cytotox: cytotoxicity in mouse NIH/3T3 fibroblasts. shares compounds with T cruzi growth-1. NIH/3T3 viability, CellTiter-Glo ATP luminescence, 90 h. cytotoxicity (signal decrease), % at 8.35 µM. actives 14% (n = 5,600). AID 651742;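 active means mean signal decrease across replicates above about 35% based on untreated-well scatter, with enough replicates individually passing, limit read from the data; inconclusive means no rule stated though some were filed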;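 further: 0% = median of neutral control wells and 100% = median of positive control wells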
3T3 cytotox 2: kills mouse NIH/3T3 fibroblasts. shares compounds with T cruzi growth-1. NIH/3T3 viability, CellTiter-Glo ATP luminescence, 90 h. inhibition, % at 24.9 µM. actives 56% (n = 5,600);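 active means mean loss of cell viability signal at or above a set limit, and enough replicates individually reaching it; inconclusive means meets only the mean limit or only the replicate share; inactive means meets neither condition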;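 further: 0% = median of neutral control wells and 100% = median of positive control wells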
* = called active by the depositor; ? = inconclusive; · = not tested or not shown; + = active, no number.

SMILES	GASC1 inh	IDH1 R132H inh	T cruzi growth-1	Pf Dd2 growth	T cruzi growth-2	T cruzi growth-3	3T3 cytotox	3T3 cytotox 2
C[C@@H]1CN([C@H](C)CO)C(=O)c2cc(N(C)C)ccc2O[C@@H](C)CCCCO[C@H]1CN(C)S(C)(=O)=O	10	·	22	-24	·	·	·	·
C[C@H]1CN([C@@H](C)CO)S(=O)(=O)c2ccc(C#CCN(C)C)cc2O[C@@H]1CN(C)Cc1ccccn1	1	0	101*	-51	97*	99*	4	12
CN(C)CC(=O)N1[C@H](CO)[C@@H](c2ccc(C#CC3CCCCC3)cc2)[C@@H]1C#N	-1	·	99*	-20	102*	66	-12	106*
CCCC#Cc1ccc2c(c1)O[C@H](CN(C)C(=O)C1CCC1)[C@H](C)CN([C@H](C)CO)S2(=O)=O	0	·	?	-27	?	62	29	57*
Cc1ccc(S(=O)(=O)N(C)C[C@@H]2OCCCC[C@H](C)Oc3ccc(NC(=O)NC4CCCCC4)cc3C(=O)N([C@H](C)CO)C[C@@H]2C)cc1	0	·	99*	-48	107*	64	-7	0
COc1ccc(CN(C)C[C@@H]2OCCCC[C@@H](C)Oc3ccc(NC(=O)Nc4cccc5ccccc45)cc3C(=O)N([C@H](C)CO)C[C@H]2C)cc1	·	0	87	-71	·	·	·	·
COc1ccc(S(=O)(=O)Nc2ccc3c(c2)C(=O)N([C@@H](C)CO)C[C@H](C)[C@H](CN(C)C(=O)NC(C)C)O3)cc1	2	1	109*	3	-5	-16	1	-10
COc1ccc(-c2ccc([C@H]3[C@@H](CO)N4CCCCN(S(=O)(=O)c5cccs5)C[C@@H]34)cc2)cc1	-1	·	107*	2	116*	89	23	10
O=C(Nc1ccccc1)N1CC(=O)N2[C@H](CO)[C@@H](c3ccc(C#Cc4cccnc4)cc3)[C@@H]2C1	-1	·	·	-2	·	·	·	·
O=C(C[C@H]1CC[C@H]2[C@@H](COC[C@H](O)CN2Cc2cccc(Cl)c2)O1)Nc1nccs1	0	·	133*	-49	?	25	23	20
Cc1ccc(S(=O)(=O)N(C)C[C@@H]2OCCCC[C@@H](C)Oc3ccc(NC(=O)Cc4ccccc4)cc3C(=O)N([C@@H](C)CO)C[C@H]2C)cc1	1	0	64	-70	·	·	·	·
C[C@@H]1CCCCO[C@H](CN(C)S(=O)(=O)c2ccc(F)cc2)[C@H](C)CN([C@@H](C)CO)C(=O)c2cc(NC(=O)Nc3ccc(F)cc3)ccc2O1	-1	·	?	-69	100*	93	-7	-11
C[C@@H]1CN([C@H](C)CO)S(=O)(=O)c2ccc(/C=C/c3ccccc3)cc2O[C@@H]1CN(C)Cc1cccnc1	-2	0	128*	-33	91	91	83*	96*
C/C=C/c1ccc([C@H]2[C@@H](CNC(=O)CC3CC3)N(C(=O)CC)[C@H]2CO)cc1	0	·	103*	1	52	12	6	12
CC(C)C#Cc1ccc([C@@H]2[C@H](CO)N3CCCCN(C(=O)NC(C)C)C[C@@H]23)cc1	1	·	103*	18	101*	89	12	85*
CCn1c(SCC(=O)Nc2ccccc2OC)nnc1-c1ccc(Br)cc1	·	0	·	·	·	·	·	·
O=C(CCN1C(=O)c2ccccc2C1=O)Nc1ccc([N+](=O)[O-])cc1	·	0	·	·	·	·	·	·
COC(=O)[C@@H]1[C@@H](CO)[C@@H]2Cn3c(ccc(-c4cccc(OC)c4)c3=O)[C@@H]2N1CC1CC1	4	·	77	-5	·	·	·	·
Cc1ccc(-c2cc(C(=O)NCCCN3CCOCC3)c3cc(Br)ccc3n2)cc1	·	0	·	·	·	·	·	·
CC(C)CC#Cc1ccc2c(c1)O[C@@H](CN(C)S(=O)(=O)c1ccc(F)cc1)[C@@H](C)CN([C@H](C)CO)S2(=O)=O	0	0	·	-29	·	·	·	·
C[C@@H]1CN([C@H](C)CO)S(=O)(=O)c2ccc(C#CC3CC3)cc2O[C@H]1CN(C)C(=O)Cc1ccncc1	1	7	79	-64	·	·	·	·
COc1ccc(S(=O)(=O)N[C@@H]2C=C[C@@H](CC(=O)NCCc3ccncc3)O[C@@H]2CO)cc1	0	0	17	4	·	·	·	·
CC(C)NC(=O)N1CC2(C1)[C@@H](c1ccccc1)[C@@H](CO)N2C(=O)C1CCCC1	1	·	·	13	·	·	·	·
COc1ccccc1CNC(=O)C[C@H]1CC[C@H]2[C@@H](COC[C@H](O)CN2Cc2ccc3c(c2)OCO3)O1	1	·	104*	-23	43	20	11	15
Cc1ccccc1S(=O)(=O)N1[C@H](C#N)[C@@H](c2ccc(-c3ccc(F)cc3)cc2)[C@@H]1CO	0	·	84	-14	·	·	·	·
SMILES	GASC1 inh	IDH1 R132H inh	T cruzi growth-1	Pf Dd2 growth	T cruzi growth-2	T cruzi growth-3	3T3 cytotox	3T3 cytotox 2
CC=Cc1ccc2n(c1=O)C[C@@H]1[C@@H](CO)[C@H](C(=O)NCCCN(C)C)[C@H]2N1C(=O)c1ccccc1F (mixture of isomers)	0	·	+	·	57	-62	-3	8
C[C@@H]1CCCCO[C@H](CN(C)CC2CCCCC2)[C@H](C)CN([C@@H](C)CO)C(=O)c2cc(NC(=O)Nc3ccc(F)cc3)ccc2O1	0	·	120*	-80	97*	114*	54*	103*
CCCC#Cc1ccc([C@H]2[C@@H](C#N)N(C(=O)C3CCCC3)[C@@H]2CO)cc1	-3	·	103*	-39	100*	104*	-6	15
COCC(=O)N1[C@H](C#N)[C@H](c2ccc(C#Cc3ccccc3F)cc2)[C@@H]1CO	0	·	102*	-20	103*	90	-3	?
C[C@H](CO)N1C[C@H](C)[C@@H](CN(C)Cc2ccc(C(F)(F)F)cc2)Oc2ccc(NC(=O)c3ccncc3)cc2CC1=O	1	1	96*	-7	105*	33	14	59*
NC(=O)c1c(NC(=O)COc2cccc(C(F)(F)F)c2)sc2c1CCC2	·	0	·	·	·	·	·	·
CCCNC(=O)N1[C@H](CO)[C@@H](c2ccccc2)[C@H]1CNC(=O)c1cccc(F)c1	-4	·	-15	-54	·	·	·	·
